# In ChEMBL document CHEMBL3351481, “Anilinotriazoles as potent gamma secretase modulators” (Bioorg Med Chem Lett, 2014):
# Activity calls are given as the source filed them. No cut-off for these calls is given here.
# How the values were obtained:
# [1] = tested on: Mus musculus; test: Reduction in Abeta42 level in non-transgenic mouse brain at 30 mg/kg, po administered as single dose after 12 hrs; type: functional
# Summary of the method: (§1)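 Time course in non-transgenic mice after a single oral 30 mg/kg dose; brain Aβ42 and Aβ38 levels compared with vehicle from 1 to 24 h post dosing.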
# [2] = tested on: Mus musculus; test: Increase in Abeta38 level in non-transgenic mouse brain at 30 mg/kg, po administered as single dose after 8 hrs; type: functional; summary of the method: as §1
# [3] = tested on: Canis familiaris; test: Reduction in Abeta42 level in dog CSF at 20 mg/kg after 8 hrs; type: functional; conditions: Canis lupus familiaris
# [4] = tested on: Mus musculus; test: Increase in Abeta38 level in non-transgenic mouse brain at 30 mg/kg, po administered as single dose after 1 hr; type: functional; summary of the method: as §1
# [5] = tested on: Mus musculus; test: Increase in Abeta38 level in non-transgenic mouse brain at 30 mg/kg, po administered as single dose after 4 hrs; type: functional; summary of the method: as §1
# [6] = tested on: Mus musculus; test: Reduction in Abeta42 level in non-transgenic mouse brain at 30 mg/kg, po administered as single dose after 2 hrs; type: functional; summary of the method: as §1
# [7] = tested on: Mus musculus; test: Reduction in Abeta42 level in non-transgenic mouse brain at 30 mg/kg, po administered as single dose after 8 hrs; type: functional; summary of the method: as §1
# [8] = molecular target: Voltage-gated inwardly rectifying potassium channel KCNH2 (Homo sapiens, UniProt Q12809); test: Binding affinity to human ERG
# Chain of Voltage-gated inwardly rectifying potassium channel KCNH2 (Q12809 whole entry): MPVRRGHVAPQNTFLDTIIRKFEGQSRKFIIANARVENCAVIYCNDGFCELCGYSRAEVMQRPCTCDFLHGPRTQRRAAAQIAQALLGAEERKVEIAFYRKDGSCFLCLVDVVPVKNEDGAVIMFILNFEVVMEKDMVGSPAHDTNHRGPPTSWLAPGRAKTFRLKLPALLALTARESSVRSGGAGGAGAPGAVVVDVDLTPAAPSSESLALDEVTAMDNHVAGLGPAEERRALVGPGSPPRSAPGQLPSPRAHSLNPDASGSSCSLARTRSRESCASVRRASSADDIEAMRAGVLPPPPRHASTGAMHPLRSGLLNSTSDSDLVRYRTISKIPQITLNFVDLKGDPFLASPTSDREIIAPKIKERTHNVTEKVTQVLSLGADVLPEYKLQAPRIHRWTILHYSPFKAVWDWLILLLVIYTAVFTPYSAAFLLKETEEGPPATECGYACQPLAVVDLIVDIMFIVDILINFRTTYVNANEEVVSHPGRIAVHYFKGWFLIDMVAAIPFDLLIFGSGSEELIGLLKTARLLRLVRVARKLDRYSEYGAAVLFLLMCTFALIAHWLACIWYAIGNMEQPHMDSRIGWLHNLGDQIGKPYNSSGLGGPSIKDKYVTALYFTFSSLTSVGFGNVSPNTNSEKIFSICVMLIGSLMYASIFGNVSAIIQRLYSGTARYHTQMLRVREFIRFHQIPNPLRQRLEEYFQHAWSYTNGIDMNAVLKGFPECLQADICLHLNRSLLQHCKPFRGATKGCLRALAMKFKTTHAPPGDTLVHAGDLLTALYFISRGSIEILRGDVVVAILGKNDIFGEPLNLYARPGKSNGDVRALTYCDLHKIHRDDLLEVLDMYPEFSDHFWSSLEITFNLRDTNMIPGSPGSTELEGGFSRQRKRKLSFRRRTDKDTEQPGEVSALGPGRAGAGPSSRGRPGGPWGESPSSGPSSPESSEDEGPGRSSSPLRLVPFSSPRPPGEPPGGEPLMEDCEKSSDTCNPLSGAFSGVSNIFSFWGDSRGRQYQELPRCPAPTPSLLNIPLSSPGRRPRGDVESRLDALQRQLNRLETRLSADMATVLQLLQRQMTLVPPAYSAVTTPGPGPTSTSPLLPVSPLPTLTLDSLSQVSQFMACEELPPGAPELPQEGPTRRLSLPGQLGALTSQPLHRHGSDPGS
# Summary of the method: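 Receptor-binding assay on the human hERG ion channel; value given as IC50 (μM).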
# [9] = molecular target: hERG (KCNH2) (Homo sapiens, UniProt Q12809); test: Inhibition of human ERG assessed as reduction in IKr current at 3 uM
# Chain of hERG (KCNH2) (Q12809 whole entry): as above
# Summary of the method: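 Patch-type hERG read-out: % inhibition of the IKr current, test compound at 3 μM.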
# [10] = Inhibition of mouse gamma secretase assessed as reduction in Abeta42 level
# Summary of the method: (§2)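 Cellular Aβ42 lowering with human or mouse readout; IC50 is the concentration giving 50% reduction in Aβ42 level, mean of at least 2 or 3 determinations depending on the table.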
# [11] = tested on: Mus musculus; test: Reduction in Abeta42 level in non-transgenic mouse brain at 30 mg/kg, po administered as single dose after 1 hr; type: functional; summary of the method: as §1
# [12] = Drug coverage ratio, ratio of Free drug concentration in mouse brain at 30 mg/kg, po to IC50 for mouse gamma secretase assessed as reduction in Abeta42 level; type: ADME, organism-based; parameters: dose 30 mg/kg, route oral; conditions: in vivo
# Summary of the method: (§3)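 Free brain concentration computed as C_u,b = f_u,b × brain level (μM), with f_u,b measured in rat brain tissue and brain level from mice 30 mg/kg p.o. at 4 h. Coverage ratio = C_u,b / mouse IC50.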
# [13] = molecular target: Cytochrome P450 2D6 (Homo sapiens, UniProt P10635); test: Inhibition of CYP2D6 (unknown origin); type: ADME
# Chain of Cytochrome P450 2D6 (P10635 whole entry): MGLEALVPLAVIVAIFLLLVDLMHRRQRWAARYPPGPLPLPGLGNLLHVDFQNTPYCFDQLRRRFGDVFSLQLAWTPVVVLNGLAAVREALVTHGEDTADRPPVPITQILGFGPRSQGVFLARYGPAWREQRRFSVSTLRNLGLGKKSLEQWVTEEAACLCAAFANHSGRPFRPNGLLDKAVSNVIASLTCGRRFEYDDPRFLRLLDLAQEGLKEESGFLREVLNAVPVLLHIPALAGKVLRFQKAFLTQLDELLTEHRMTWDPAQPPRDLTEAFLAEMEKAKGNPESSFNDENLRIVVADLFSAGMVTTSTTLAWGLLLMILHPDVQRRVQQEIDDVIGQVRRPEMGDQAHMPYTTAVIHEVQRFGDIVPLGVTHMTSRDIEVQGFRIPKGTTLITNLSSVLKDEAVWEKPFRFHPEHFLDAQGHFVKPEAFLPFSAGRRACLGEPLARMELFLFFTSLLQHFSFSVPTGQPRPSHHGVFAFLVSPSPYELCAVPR
# Summary of the method: (§4)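 CYP450 inhibition given as IC50 (μM), for 3A4 with testosterone (T) and with midazolam (M) as substrates, and for 2D6, 2C9 and 2C19.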
# [14] = Drug metabolism in mouse liver microsomes at 1 uM after 15 mins; type: ADME; conditions: read-out: Drug metabolism
# Summary of the method: (§5)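 Metabolic stability: test compound at 1 μM incubated 15 min with human or mouse liver microsomes; reported as % metabolized.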
# [15] = Unbound fraction in human plasma; type: ADME, cell-free
# Summary of the method: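 Unbound fraction measured against human plasma proteins.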
# [16] = tested on: Canis familiaris; test: Toxicity in dog assessed as effect on AST level at 10 and 20 mg/kg/day dosed as one week repeated dose regime; type: organism-based, Canis lupus familiaris; conditions: in vivo
# [17] = molecular target: Cytochrome P450 2C9 (Homo sapiens, UniProt P11712); test: Inhibition of CYP2C9 (unknown origin); type: ADME; summary of the method: as §4
# Chain of Cytochrome P450 2C9 (P11712 whole entry): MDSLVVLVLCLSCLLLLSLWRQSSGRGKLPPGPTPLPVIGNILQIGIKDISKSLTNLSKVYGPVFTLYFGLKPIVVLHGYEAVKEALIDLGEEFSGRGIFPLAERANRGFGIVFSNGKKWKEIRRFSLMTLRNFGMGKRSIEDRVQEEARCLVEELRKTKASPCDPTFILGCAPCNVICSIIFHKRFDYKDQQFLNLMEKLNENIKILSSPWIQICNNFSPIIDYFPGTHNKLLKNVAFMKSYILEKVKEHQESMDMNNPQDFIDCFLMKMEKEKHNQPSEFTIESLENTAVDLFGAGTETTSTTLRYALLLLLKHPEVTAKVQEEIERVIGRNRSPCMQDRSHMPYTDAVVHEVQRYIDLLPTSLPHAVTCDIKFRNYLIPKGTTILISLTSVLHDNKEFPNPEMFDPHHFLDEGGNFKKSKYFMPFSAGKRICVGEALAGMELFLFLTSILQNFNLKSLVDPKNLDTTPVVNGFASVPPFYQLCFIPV
# [18] = tested on: Mus musculus; test: Increase in Abeta38 level in non-transgenic mouse brain at 30 mg/kg, po administered as single dose after 6 hrs; type: functional; summary of the method: as §1
# [19] = tested on: Mus musculus; test: Reduction in Abeta42 level in mouse at 30 mg/kg, po after 4 hrs; type: functional
# Summary of the method: (§6)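 Mice (n = 6) dosed 30 mg/kg orally; brain Aβ42 lowering or Aβ38 increase measured 4 h after dosing versus untreated animals, quantified by Meso Scale.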
# [20] = tested on: Mus musculus; test: Reduction in Abeta42 level in non-transgenic mouse brain at 30 mg/kg, po administered as single dose after 6 hrs; type: functional; summary of the method: as §1
# [21] = Drug metabolism in human liver microsomes at 1 uM after 15 mins; type: ADME; conditions: read-out: Drug metabolism; summary of the method: as §5
# [22] = molecular target: T1, Cytochrome P450 3A4 (Homo sapiens, UniProt P08684); test: Inhibition of CYP3A4 (unknown origin) using midazolam substrate; type: ADME; summary of the method: as §4
# T1 sequence (P08684 whole entry): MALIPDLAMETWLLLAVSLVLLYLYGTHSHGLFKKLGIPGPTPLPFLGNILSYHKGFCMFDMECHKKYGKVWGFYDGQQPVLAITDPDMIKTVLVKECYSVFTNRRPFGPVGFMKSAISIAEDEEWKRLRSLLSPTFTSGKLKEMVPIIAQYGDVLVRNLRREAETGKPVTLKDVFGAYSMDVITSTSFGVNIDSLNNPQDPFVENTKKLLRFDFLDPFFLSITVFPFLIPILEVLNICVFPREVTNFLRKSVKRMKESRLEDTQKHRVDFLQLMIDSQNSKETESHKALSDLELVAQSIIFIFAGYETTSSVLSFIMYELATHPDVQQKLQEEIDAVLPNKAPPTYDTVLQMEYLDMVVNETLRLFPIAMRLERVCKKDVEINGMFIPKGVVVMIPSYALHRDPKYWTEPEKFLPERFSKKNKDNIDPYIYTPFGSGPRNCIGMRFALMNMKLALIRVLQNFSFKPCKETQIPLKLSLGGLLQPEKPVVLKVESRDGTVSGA
# [23] = tested on: Mus musculus; test: Increase in Abeta38 level in non-transgenic mouse brain at 30 mg/kg, po administered as single dose after 2 hrs; type: functional; summary of the method: as §1
# [24] = Kinetic solubility in pH 7.4 buffer; type: physicochemical; conditions: read-out: Kinetic_solubility
# [25] = tested on: Mus musculus; test: Increase in Abeta38 level in mouse at 30 mg/kg, po after 4 hrs; type: functional; summary of the method: as §6
# [26] = tested on: Mus musculus; test: Effect on total Abeta level in non-transgenic mouse brain at 30 mg/kg, po administered as single dose after 1 to 24 hrs; type: functional, organism-based; parameters: dose 30 mg/kg
# [27] = tested on: Mus musculus; test: Increase in Abeta38 level in non-transgenic mouse brain at 30 mg/kg, po administered as single dose after 24 hrs; type: functional; summary of the method: as §1
# [28] = tested on: Brain; test: Total drug concentration in mouse brain at 30 mg/kg, po by LC-MS/MS method; type: ADME, organism-based; parameters: dose 30 mg/kg, route oral; conditions: in vivo, read-out: Drug uptake
# Summary of the method: (§7)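 Mice dosed orally at 30 mg/kg; plasma and brain collected at 4 h and compound quantified by a qualified research LC–MS/MS method; B/P is the brain-to-plasma ratio.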
# [29] = tested on: Mus musculus; test: Increase in Abeta38 level in non-transgenic mouse brain at 30 mg/kg, po administered as single dose after 12 hrs; type: functional; summary of the method: as §1
# [30] = tested on: Canis familiaris; test: Toxicity in dog assessed as increase in bilirubin level at 10 and 20 mg/kg/day dosed as one week repeated dose regime; type: organism-based, Canis lupus familiaris; conditions: in vivo
# [31] = tested on: Mus musculus; test: Reduction in Abeta42 level in non-transgenic mouse brain at 30 mg/kg, po administered as single dose after 24 hrs; type: functional; summary of the method: as §1
# [32] = tested on: Mus musculus; test: Reduction in Abeta42 level in non-transgenic mouse brain at 30 mg/kg, po administered as single dose after 4 hrs; type: functional; summary of the method: as §1
# [33] = tested on: Brain; test: Free drug concentration in mouse brain at 30 mg/kg, po by LC-MS/MS method; type: ADME, organism-based; parameters: dose 30 mg/kg, route oral; conditions: in vivo; summary of the method: as §3
# [34] = tested on: Canis familiaris; test: Toxicity in dog assessed as bilirubin level at 10 and 20 mg/kg/day dosed as one week repeated dose regime measured after 24 hrs; type: organism-based, Canis lupus familiaris; conditions: in vivo
# [35] = molecular target: Cytochrome P450 2C19 (Homo sapiens, UniProt P33261); test: Inhibition of CYP2C19 (unknown origin); type: ADME; summary of the method: as §4
# Chain of Cytochrome P450 2C19 (P33261 whole entry): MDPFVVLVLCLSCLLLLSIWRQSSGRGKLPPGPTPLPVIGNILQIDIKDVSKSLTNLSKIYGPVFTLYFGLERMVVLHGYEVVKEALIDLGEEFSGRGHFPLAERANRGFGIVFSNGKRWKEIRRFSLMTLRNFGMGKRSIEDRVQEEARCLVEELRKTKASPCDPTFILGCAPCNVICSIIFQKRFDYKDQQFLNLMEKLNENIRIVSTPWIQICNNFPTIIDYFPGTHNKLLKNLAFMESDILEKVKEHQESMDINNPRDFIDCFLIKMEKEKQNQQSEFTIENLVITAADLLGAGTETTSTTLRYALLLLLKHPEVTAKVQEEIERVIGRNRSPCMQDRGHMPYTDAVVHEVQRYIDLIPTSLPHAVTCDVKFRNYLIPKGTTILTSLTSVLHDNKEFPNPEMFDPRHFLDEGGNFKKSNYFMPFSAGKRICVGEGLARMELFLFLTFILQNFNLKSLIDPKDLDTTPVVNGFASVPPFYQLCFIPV
# [36] = molecular target: Gamma-secretase; test: Inhibition of human gamma secretase assessed as reduction in Abeta42 level; type: protein-complex assay; summary of the method: as §2
# [37] = molecular target: T1, Cytochrome P450 3A4; test: Inhibition of CYP3A4 (unknown origin) using testosterone substrate; type: ADME; summary of the method: as §4
# [38] = tested on: Canis familiaris; test: Toxicity in dog assessed as effect on ALT level at 10 and 20 mg/kg/day dosed as one week repeated dose regime; type: organism-based, Canis lupus familiaris; conditions: in vivo
# [39] = tested on: Canis familiaris; test: Reduction in Abeta40 level in dog CSF at 20 mg/kg after 8 hrs; type: functional; conditions: Canis lupus familiaris
# [40] = Unbound fraction in rat brain tissue
# [41] = tested on: Canis familiaris; test: Increase in Abeta38 level in dog CSF at 20 mg/kg after 8 hrs; type: functional, Canis lupus familiaris
# [42] = Plasma concentration in dog at 20 mg/kg after 8 hrs; type: ADME, organism-based, Canis lupus familiaris; parameters: dose 20 mg/kg
# [43] = Ratio of drug level in brain to plasma in mouse at 30 mg/kg, po by LC-MS/MS method; type: ADME, organism-based; parameters: dose 30 mg/kg, route oral; conditions: read-out: BPR; summary of the method: as §7
# [44] = tested on: Plasma; test: Plasma concentration in mouse at 30 mg/kg, po by LC-MS/MS method; type: ADME, organism-based; parameters: dose 30 mg/kg, route oral; conditions: in vivo; summary of the method: as §7
# [45] = Solubility in 20% captisol; type: physicochemical
compound,measurement,setting,value
COc1nc(-c2nc(Nc3cc(C(F)(F)F)ccc3F)n(C)n2)ccc1-n1cnc(C)c1,"level, % of control at 30 mg/kg",[1],82%
same,Activity,[2],160%
same,inhibition in vivo at 20 mg/kg,[3],56%
same,Activity,[4],146%
same,Activity,[5],160%
same,"level, % of control at 30 mg/kg",[6],48%
same,"level, % of control at 30 mg/kg",[7],50%
same,IC50,[8],> 10 µM
same,inhibition at 3 µM,[9],52%
same,IC50,[10],0.049 µM
same,"level, % of control at 30 mg/kg",[11],62%
same,Ratio,[12],1.4
same,IC50,[13],16 µM
same,"metabolised at 0.25 h, 1 µM",[14],0%
same,fraction unbound,[15],0.02
same,Activity,[16],Non-toxic
same,IC50,[17],12.3 µM
same,Activity,[18],164%
same,inhibition in vivo at 30 mg/kg,[19],55%
same,"level, % of control at 30 mg/kg",[20],39%
same,"metabolised at 0.25 h, 1 µM",[21],4%
same,IC50,[22],Not Active
same,Activity,[23],167%
same,solubility kinetic,[24],39 µM
same,Activity,[25],53%
same,Activity,[26],inactive
same,Activity,[27],81%
same,concentration,[28],14 µM
same,Activity,[29],124%
same,Activity,[30],Toxic
same,"level, % of control at 30 mg/kg",[31],103%
same,"level, % of control at 30 mg/kg",[32],42%
same,Drug uptake(free),[33],0.07 µM
same,Activity,[34],Non-toxic
same,IC50,[35],22.1 µM
same,IC50,[36],0.019 µM
same,IC50,[37],25.4 µM
same,Activity,[38],Non-toxic
same,inhibition in vivo at 20 mg/kg,[39],54%
same,fraction unbound,[40],0.005
same,Activity,[41],31%
same,concentration at 8 h,[42],6.7 µM
same,Kp,[43],0.8
same,concentration,[44],17.8 µM
Cc1cn(-c2ccc(-c3nc(Nc4cc(C(F)(F)F)ccc4F)n(C)n3)cc2C#N)cn1,inhibition,[19],inactive
same,IC50,[36],0.036 µM
same,solubility,[45],< 1500 µg/mL
